Screening data deposited in PubChem BioAssay by several laboratories.
SENP8 block-1 = blocks human SENP8 cleavage of Nedd8 substrate | AID 602440 | recombinant SENP8, Nedd8 substrate fluorescence | 360,000 compounds, 0.64% hits | inhibition, % at 20 µM; in the data active means inhibition mostly above about 40%, no sharp cut-off; inactive means mostly below about 27%
SENP6 inh = inhibitors of human SENP6 protease; Q9GZR1; Recombinant SENP6 catalytic domain, aminoluciferin luminescence; inhibition, % at 10 µM; 330,000 compounds, 1.8% hits;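 active means inhibition above about 50% at the single tested dose, limit read from the data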
Target sequence (Q9GZR1 628-1112 limits assumed): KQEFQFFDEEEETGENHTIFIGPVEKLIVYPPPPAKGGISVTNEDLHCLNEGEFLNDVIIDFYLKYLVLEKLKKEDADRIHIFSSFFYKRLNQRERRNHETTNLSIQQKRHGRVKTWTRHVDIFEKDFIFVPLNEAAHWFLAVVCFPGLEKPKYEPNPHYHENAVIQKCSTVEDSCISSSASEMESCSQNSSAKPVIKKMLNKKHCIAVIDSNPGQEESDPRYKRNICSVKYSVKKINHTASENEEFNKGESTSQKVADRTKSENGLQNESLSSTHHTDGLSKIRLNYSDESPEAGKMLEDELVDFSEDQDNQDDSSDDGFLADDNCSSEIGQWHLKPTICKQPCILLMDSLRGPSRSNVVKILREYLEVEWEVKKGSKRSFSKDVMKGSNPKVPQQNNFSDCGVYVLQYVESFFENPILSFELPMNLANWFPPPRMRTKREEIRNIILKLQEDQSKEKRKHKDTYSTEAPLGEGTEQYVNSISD
SENP8 block-2 = inhibitors of human SENP8 protease; Q96LD8; purified SENP8, Z-RLRGG-aminoluciferin cleavage, luminescence; inhibition, % at 10 µM; 330,000 compounds, 1.2% hits; AID 2540; in the data active means inhibition above about 50%
SENP7 inh = inhibitors of human SENP7 protease; Q9BQF6; recombinant SENP7, Z-RLRGG-aminoluciferin luminescence, 40 min; inhibition, % at 5 µM; AID 434973; 330,000 compounds, 1.5% hits;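 active means inhibition above about 50% at the single test dose, limit read from the data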
SENP1 inh = blocks the human SENP1 SUMO protease catalytic domain. 360,000 compounds, 0.21% hits. AID 624204. recombinant SENP1 catalytic domain, CyPet-SUMO1-YPet FRET cleavage. inhibition, % at 10 µM. Q9P0U3;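 active means inhibition at least 30% at 10 µM, raw YFP signal under a set limit, fluorescence ratio 0.5 to 1.5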
Target sequence (Q9P0U3 419-644 limits assumed): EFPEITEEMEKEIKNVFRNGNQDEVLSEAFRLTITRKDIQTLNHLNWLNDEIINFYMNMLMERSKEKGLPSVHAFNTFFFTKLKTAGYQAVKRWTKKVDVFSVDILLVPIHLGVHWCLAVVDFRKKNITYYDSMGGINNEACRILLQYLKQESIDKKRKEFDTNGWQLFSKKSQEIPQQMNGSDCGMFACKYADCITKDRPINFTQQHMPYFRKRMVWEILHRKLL
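Compound: 10 µM single point, 0.5% DMSO; Test system: hSENP1 catalytic domain, recombinant; Timing: 50 min reaction at room temperature; Technique: FRET, CFP and YFP emission; Control set: no-enzyme wells low, DMSO-plus-enzyme wells high control.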
HSP90 refold inh = inhibitors of HSP90 luciferase refolding in rabbit reticulocyte lysate; luciferase refolding luminescence, 3 h; inhibition, % at 5.6 µM; 290,000 compounds, 0.91% hits; AID 1789;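 active means inhibition above the screen-wide mean plus 3 SD, computed separately per campaign, cut at about 16% in these data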;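 further: inhibitors lower the luminescence because luciferase stays unfolded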
SENP8 confirm = human SENP8 inhibition, confirmed; shares compounds with SENP7 inh; Recombinant SENP8, Z-RLRGG-aminoluciferin luminescence, 60 min; inhibition, % at 12.5 µM; 6,200 compounds, 40% hits; AID 488912;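 active means mean inhibition across replicates above about 50%, limit read from the data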
SENP6 conf = confirmation of human SENP6 protease inhibitors; shares compounds with SENP7 inh; recombinant SENP6, Z-RLRGG-aminoluciferin luminescence; inhibition, % at 12.5 µM; 6,200 compounds, 58% hits
SENP7 confirm = confirmation of human SENP7 protease inhibitors; shares compounds with SENP7 inh; recombinant SENP7, Z-RLRGG-aminoluciferin luminescence, 40 min; inhibition, % at 12.5 µM; 6,200 compounds, 69% hits; AID 488917
Casp3 SENP sel = caspase-3 inhibition (SENP selectivity assay); shares compounds with SENP7 inh; purified caspase-3, Z-DEVD-aminoluciferin luminescence, 60 min; inhibition, % at 12.5 µM; 6,200 compounds, 60% hits;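 active means mean inhibition above about 50%, limit read from the data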
SENP luc ctr = interferes with luciferase luminescence in SENP counter-screen. 6,200 compounds, 39% hits. inhibition, % at 12.5 µM. Pre-incubated SENP8/Z-RLRGG-aminoluciferin, luciferase luminescence interference. shares compounds with SENP7 inh. AID 488919;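 active means mean inhibition above about 50% when retested at one dose, limit read from the data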
Each line names hits and unclear results; the compound was inactive in the other large screens (follow-up assays come after a bar, where shown). This is a sample that favours compounds with a hit; in the whole collection about 2.9% have one here.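 How the source made its calls, unless noted: active means mean inhibition above about 50% in the one-dose retest (limit read from the data); inactive means the rest.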

CCOc1ccc(CCN2C(=O)C(=O)N([C@@H](Cc3ccccc3)CN3CCC[C@H]3CN3C(=O)C(=O)NC[C@@H]3Cc3ccccc3)C[C@@H]2Cc2ccccc2)cc1	none (no result: SENP6 inh, SENP8 block-2, SENP7 inh, HSP90 refold inh)
O=C(NC(=S)Nc1ccc2c(c1)OCO2)c1ccccc1	none
Nc1c(-c2ccccc2)cnn1-c1ccccc1	SENP6 inh 79, SENP8 block-2 70, SENP7 inh 83 | SENP8 confirm 75 | SENP6 conf 72 | SENP7 confirm 94 | Casp3 SENP sel 88 | SENP luc ctr 78
CCOC(=O)C1CCN(c2ncnc3c2oc2ccccc23)CC1	none
c1ccc(-c2noc(-c3cccnc3)n2)cc1	SENP6 inh 76, SENP8 block-2 58 | SENP8 confirm inactive | SENP6 conf 60 | SENP7 confirm 88 | Casp3 SENP sel 77 | SENP luc ctr inactive
COc1ccc(NC(=O)C2=Cc3cccc(OC)c3OC2)cc1	none
COC(=O)c1ccc(-c2ccc(F)cc2)nc1C	SENP6 inh 61.5, SENP7 inh 52.7 | SENP8 confirm inactive | SENP6 conf inactive | SENP7 confirm 77.0 | Casp3 SENP sel inactive | SENP luc ctr inactive
Cc1[nH][nH]c(=O)c1N=Nc1ccccc1Cl	none
CCOC(=O)c1c(C)oc2c1cc(O)c1ccccc12	SENP7 inh 72 | SENP8 confirm inactive | SENP6 conf inactive | SENP7 confirm inactive | Casp3 SENP sel inactive | SENP luc ctr inactive
COc1ccc(CN2C(=O)c3ccc(C(=O)O)cc3C2=O)cc1	none
CN(CC1CCCN(CCc2ccc(F)cc2)C1)C(=O)CCC(N)=O (stereo not drawn)	none
O=C(COc1ccc2c(c1)OCO2)Nc1cccc(F)c1	none
Cc1ccc(C(=O)NNC(=S)Nc2cccc3ccccc23)s1	SENP6 inh 55 | SENP8 confirm inactive | SENP6 conf inactive | SENP7 confirm inactive | Casp3 SENP sel inactive | SENP luc ctr inactive
CC1CCN(C2=C(NS(=O)(=O)c3ccc(Cl)cc3)C(=O)c3ccccc3C2=O)CC1	SENP6 inh 63 | SENP8 confirm inactive | SENP6 conf inactive | SENP7 confirm inactive | Casp3 SENP sel inactive | SENP luc ctr inactive
N#CCCN(C(=O)COC(=O)C1CCN(S(=O)(=O)c2ccccc2C(F)(F)F)CC1)c1ccccc1	none (no result: SENP6 inh, SENP8 block-2, SENP7 inh, HSP90 refold inh)
CC(=O)c1c(C)[nH]c(C(=O)Nc2cc(C)cc(C)c2)c1C	none
Cc1ccc(O)c(-c2cc(-c3ccc(F)cc3)no2)c1	SENP6 inh 76.9, SENP8 block-2 57.2, SENP7 inh 80.9 | SENP8 confirm inactive | SENP6 conf 68.5 | SENP7 confirm 55.8 | Casp3 SENP sel 68.1 | SENP luc ctr inactive
CCOc1[nH]n(-c2ccccc2)c(=O)c1C=Nc1ccccc1	none
COc1ccc(-n2c(-c3ccc(Br)cc3)c[n+]3c2SC(C)C3)cc1 (stereo not drawn)	none
Cc1cn([C@H]2C[C@H](O)[C@@H](/C=C/C(=O)NCCc3cccs3)O2)c(=O)[nH]c1=O	none (no result: SENP6 inh, SENP8 block-2, SENP7 inh, HSP90 refold inh)
COc1cccc(OCc2cc(C(=O)N(Cc3ccccc3)CC3CC3)no2)c1	none
Cc1cccc(N=Nc2cnc(N)s2)c1	SENP6 inh 55 | SENP8 confirm 52 | SENP6 conf inactive | SENP7 confirm 70 | Casp3 SENP sel inactive | SENP luc ctr inactive
COc1ccc(-c2cn3c4c(sc3n2)CCCC4)cc1	SENP6 inh 57, SENP7 inh 53 | SENP8 confirm 69 | SENP6 conf 68 | SENP7 confirm 89 | Casp3 SENP sel 54 | SENP luc ctr inactive
O=C(CNC(=O)c1ccccc1Cl)N/N=C/c1ccc2c(c1)OCO2	none
O=C(Nc1nnc(Cc2ccc(F)cc2)s1)Nc1ccccc1F	none
COc1ccc(/C=N/N2C(=O)c3ccccc3C2=O)cc1	SENP6 inh 88, SENP8 block-2 79, SENP7 inh 87 | SENP8 confirm inactive | SENP6 conf 74 | SENP7 confirm 70 | Casp3 SENP sel 85 | SENP luc ctr inactive
CC(=O)c1ccc(N=Nc2ccc(N)cc2)cc1	SENP8 block-1 46, SENP6 inh 75, SENP7 inh 78 | SENP8 confirm 60 | SENP6 conf 62 | SENP7 confirm 88 | Casp3 SENP sel 62 | SENP luc ctr inactive
O=C(Nc1ccccc1)c1ccc(OC(=O)c2ccccc2)cc1	SENP6 inh 54, SENP7 inh 81 | SENP8 confirm inactive | SENP6 conf inactive | SENP7 confirm inactive | Casp3 SENP sel inactive | SENP luc ctr inactive
CCCCN1C(=O)C(=O)N(CC(=O)Nc2sc(CC)cc2C(=O)OCC)C1=O	none (no result: HSP90 refold inh)
Clc1ccc(-c2nc3ccc(Br)cn3c2Cc2cccc(Cl)c2)cc1	none (no result: SENP6 inh, SENP8 block-2, SENP7 inh, HSP90 refold inh)
CC(=O)Nc1ccc(-c2nc3cc(Cl)ccc3o2)cc1	SENP6 inh 57, SENP7 inh 59 | SENP8 confirm inactive | SENP6 conf inactive | SENP7 confirm 53 | Casp3 SENP sel inactive | SENP luc ctr inactive
C=CCOc1ccc(Br)cc1/C=C1\NC(=S)N(C(C)=O)C1=O	none
Cc1oc2ccc(OCc3cccc(Cl)c3)cc2c1C(=O)O	SENP6 inh 74.8, SENP8 block-2 71.4 | SENP8 confirm inactive | SENP6 conf inactive | SENP7 confirm inactive | Casp3 SENP sel inactive | SENP luc ctr inactive
O=C(Nc1ccc2c(c1)OCO2)c1ccc(COc2ccc3c(c2)CCC3)o1	SENP6 inh 54 | SENP8 confirm inactive | SENP6 conf inactive | SENP7 confirm inactive | Casp3 SENP sel inactive | SENP luc ctr inactive
COc1cccc(-c2cnc(C(O)c3cc(C)ccc3C)[nH]2)c1 (stereo not drawn)	none (no result: SENP6 inh, SENP8 block-2, SENP7 inh, HSP90 refold inh)
Fc1ccc2nc(Nc3nc4cc5c(cc4s3)OCCO5)sc2c1	SENP6 inh 71.0, SENP8 block-2 51.8 | SENP8 confirm inactive | SENP6 conf inactive | SENP7 confirm inactive | Casp3 SENP sel inactive | SENP luc ctr inactive
c1ccc(-c2ccc(-c3nc(-c4cccnc4)no3)cc2)cc1	SENP6 inh 97, SENP8 block-2 90, SENP7 inh 99 | SENP8 confirm 70 | SENP6 conf 71 | SENP7 confirm 80 | Casp3 SENP sel 88 | SENP luc ctr inactive
Clc1ccc(C2=Nc3cc(Cl)ccc3OC2)cc1	SENP6 inh 81, SENP8 block-2 76, SENP7 inh 81 | SENP8 confirm inactive | SENP6 conf inactive | SENP7 confirm inactive | Casp3 SENP sel inactive | SENP luc ctr inactive
